The text below walks through data of ChEMBL document CHEMBL5150073, “Photocaged DNA-Binding Photosensitizer Enables Photocontrol of Nuclear Entry for Dual-Targeted Photodynamic Therapy” (J Med Chem, 2022).

Data set [1] concerns Calf thymus DNA. The data set can be described thus: Binding affinity to calf thymus DNA assessed as dissociation constant by fluorescence based analysis. It is filed as nucleic-acid assay, Bos taurus. In outline:
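Fluorescence titration: compound at 20 μM in PBS pH 7.4, calf thymus DNA added in 10 μM steps until emission plateaued (~60 μM). Excitation 345 nm, emission 350–650 nm. KD obtained by fitting a one-site total saturation binding model (nonspecific binding proportional to ligand). Triplicate independent samples.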

Data set [2] in a line: Drug localization in nucleus of human MCF7 cells assessed as increase in cyan fluorescence at 3 uM incubated for 1 hr by DAPI filter based analysis. It is filed as ADME, subcellular. The note with it: mcf7, 1 h.
Data set [3] has as its system MCF7. The experiment in a line: Induction of DNA damage in human MCF7 cells assessed as double strand breaks by measuring pink foci formation in nucleus at 3 uM incubated for 2 hrs followed by irradiation with 8 J/cm^2 UV irradiation for 5 mins by gammaH2A.X antibody/Alexa 488/DAPI staining based fluorescence analysis. Type of data set: functional, cell-based. The method in brief: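 MCF7 cells treated with compound at 3 μM, then illuminated with 480 nm (15 min, 2.3 J cm⁻²) plus UV (5 min, 8.0 J cm⁻²), or with UV alone. Left 2 h, fixed, stained with Alexa 488-tagged γH2AX antibody and DAPI counterstain. Nuclear foci imaged.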

For data set [4], the system named is MCF7. The data set can be described thus: Photocytotoxicity against human MCF7 cells assessed as reduction in cell viability incubated for 1 hr under dark condition followed by washout and measured after 24 hrs by MTT assay. It is filed as functional. The method in brief: (§1)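 Cells (MCF7, A549, HeLa) incubated 1 h with compound (BB probes 0–32 μM, Br-DAPI 0–64 μM) and washed once. Light arms: 480 nm (15 min, 2.3 J cm⁻²) with or without UV (5 min, 8.0 J cm⁻²), or UV only; dark controls unilluminated. Cells kept overnight in growth medium, then MTT read 24 h post-treatment. CC50 taken relative to untreated cells. n = 3.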
In general terms: Tetrazolium assays rely on reduction of a dye to a coloured formazan, in cell work by metabolically active cells.

Data set [5] deals with MCF7. The data set can be described thus: Photocytotoxicity against human MCF7 cells assessed as reduction in cell viability incubated for 1 hr followed by washout and irradiation with 8 J/cm^2 UV irradiation for 5 mins and measured after 24 hrs by MTT assay. Type of data set: functional. The note with it: MCF7, light or radiation study. The method in brief: as §1
Data set [6] is described as follows: Drug uptake in human MCF7 cells cultured as […] spheroids assessed as increase in green fluorescence in nuclear background at 10 uM incubated overnight under dark condition by DAPI filter based fluorescence analysis. The note with it: mcf7, 10 µM. Type of data set: ADME, cell-based.
Data set [7] has as its system MCF7. The data set can be described thus: Photocytotoxicity against human MCF7 cells assessed as reduction in cell viability incubated for 1 hr followed by washout and irradiation with 8 J/cm^2 UV irradiation for 5 mins and measured after 24 hrs by MTT assay.
Data set [8] can be described thus: Drug localization in nucleus of human MCF7 cells assessed as increase in cyan fluorescence of 3-bromo-2-(4-carbamimidoylphenyl)-1H-indole-6-carboxamidine excitation at 3 uM incubated for 1 hr in dark by DAPI filter based analysis. It is filed as ADME, subcellular. The note with it: mcf7, 1 h.
In data set [9] the test system is Calf thymus DNA. The experiment in a line: Binding affinity to calf thymus DNA assessed as fold change in fluorescence quenching of 3-bromo-2-(4-carbamimidoylphenyl)-1H-indole-6-carboxamidine. Type of data set: nucleic-acid assay. The note with it: Bos taurus.
Data set [10] concerns MCF7. The experiment in a line: Photorelease activity in human MCF7 cells assessed as 3-bromo-2-(4-carbamimidoylphenyl)-1H-indole-6-carboxamidine release by measuring bright cyan fluorescence in nucleus at 3 uM incubated for 1 hr followed by illumination with 1.6 J/cm^2 for 10 mins by DAPI filter based analysis. It is filed as ADME, cell-based. The note with it: mcf7, 1.167 h, time 70 min. The method in brief: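 MCF7 cells given compound (3 μM) for 1 h, washed once with PBS, imaged. DAPI filter set (ex 350–405, em 415–470 nm) used for Br-DAPI cyan signal; EGFP filter set (ex 450–495, em 500–550 nm) used for WinterGreen green signal. Cells imaged dark, then after 480 nm illumination (10 min, 1.6 J cm⁻²).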

Data set [11] can be described thus: Aqueous stability of the compound in PBS at pH 7.4 assessed as hydrolysis of carbamate to release 3-bromo-2-(4-carbamimidoylphenyl)-1H-indole-6-carboxamidine at 0.8 uM incubated for 3 hrs by fluorescence based analysis. Type of data set: physicochemical. The note with it: buffer, pH 7.4, 3 h.
Data set [12] can be described thus: Stability of compound in human MCF7 cells assessed as esterase-mediated 3-bromo-2-(4-carbamimidoylphenyl)-1H-indole-6-carboxamidine release by measuring cyan fluorescence at 2 uM incubated for 1 hr followed by compound washout and further incubated for 1 hr on heated microscopic stage by DAPI filter based fluorescence analysis. It is filed as ADME, cell-based. The note with it: mcf7, 1 h. The method in brief: (§2)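 Cells incubated with compound (2 μM) for 1 h, washed once with PBS, then kept a further 1 h in the dark on a heated microscope stage. Nuclear cyan fluorescence imaged with the DAPI filter set at 0 h and 2 h time points.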

Data set [13] is described as follows: Stability of compound in human A549 cells assessed as esterase-mediated 3-bromo-2-(4-carbamimidoylphenyl)-1H-indole-6-carboxamidine release by measuring cyan fluorescence at 2 uM incubated for 1 hr followed by compound washout and further incubated for 1 hr on heated microscopic stage by DAPI filter based fluorescence analysis. Type of data set: ADME, cell-based. The note with it: a549, 1 h. The method in brief: as §2

The nature of data set [14]: Stability of compound in human HeLa cells assessed as esterase-mediated 3-bromo-2-(4-carbamimidoylphenyl)-1H-indole-6-carboxamidine release by measuring cyan fluorescence at 2 uM incubated for 1 hr followed by compound washout and further incubated for 1 hr on heated microscopic stage by DAPI filter based fluorescence analysis. It is filed as ADME, cell-based. The method in brief: as §2

The nature of data set [15]: Induction of ROS production in PBS at pH 7.4 at 1 uM irradiated with 480 nm 2.3 J/cm^2 light for 15 mins with 2-photon irradiation by DCFH2-DA probe based analysis. It is filed as functional.
Data set [16] has as its system MCF7. The data set can be described thus: Induction of ROS production in human MCF7 cells at 2 uM incubated for 1 hr in dark followed by irradiation with 480 nm 2.3 J/cm^2 light for 15 mins with 8 J/cm^2 UV irradiation for 5 mins by DCFH2-DA probe based analysis. It is filed as functional, cell-based. The note with it: time 80.0 min. The method in brief:
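MCF7 cells incubated with compound (2 μM) 1 h in the dark, washed, loaded with 10 μM DCFH2DA for 30 min, washed. DCF green fluorescence imaged after 480 nm illumination (15 min, 2.3 J cm⁻²), then after added 365 nm UV (5 min, 8.0 J cm⁻²). Mean fluorescence intensity quantified.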

Data set [17] has as its system MCF7. The experiment in a line: Photocytotoxicity against human MCF7 cells assessed as reduction in cell viability incubated for 1 hr followed by washout and irradiation with 480 nm 2.3 J/cm^2 light for 15 mins and measured after 24 hrs by MTT assay. It is filed as functional. The note with it: MCF7, light or radiation study. The method in brief: as §1
Data set [18] relates to MCF7. The experiment in a line: Photocytotoxicity against human MCF7 cells assessed as reduction in cell viability incubated for 1 hr followed by washout and irradiation with 480 nm 2.3 J/cm^2 light for 15 mins with 8 J/cm^2 UV irradiation for 5 mins and measured after 24 hrs by MTT assay. The note with it: MCF7, light or radiation study. Type of data set: functional. The method in brief:
as §1

The nature of data set [19]: Photorelease ability in PBS at pH 7.4 assessed as 3-bromo-2-(4-carbamimidoylphenyl)-1H-indole-6-carboxamidine release by measuring change in emission spectra at 1 uM incubated in presence of CT-DNA and irradiated with 3.1 J/cm^2 mercury lamp light for 20 mins. Type of data set: functional.
Data set [20] can be described thus: Photorelease activity in PBS at pH 7.4 assessed as 3-bromo-2-(4-carbamimidoylphenyl)-1H-indole-6-carboxamidine release by measuring increase in fluorescence intensity at 50 uM in presence of CT-DNA incubated for 3 hrs under dark condition by RP-HPLC analysis. Type of data set: functional. In outline: (§3)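 Samples at 50 μM in PBS pH 7.4 were either kept 3 h at 37 °C in the dark or illuminated 20 min at 480 nm (450–495 nm filter, 3.1 J cm⁻²). Analysed by RP-HPLC on a C18 analytical column with absorbance at 345 nm; retention times recorded. n = 2 independent samples.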

Data set [21] in a line: Photorelease activity in PBS at pH 7.4 assessed as 3-bromo-2-(4-carbamimidoylphenyl)-1H-indole-6-carboxamidine release by measuring time at when peak observed at 50 uM in presence of CT-DNA illuminated with 3.1 J/cm^2 480 nm illumination for 20 mins by RP-HPLC analysis. It is filed as functional. In outline:
as §3

Data set [22] is described as follows: Photorelease activity in PBS at pH 7.4 assessed as wintergreen release at 50 uM in presence of CT-DNA illuminated with 3.1 J/cm^2 480 nm illumination for 20 mins by RP-HPLC analysis. Type of data set: functional. In outline: as §3

Calls of active or inactive are those of the source. The calls are words filed in the database; no cut-off is given here.

Usually Kd stands for the equilibrium constant for the complex coming apart. Broadly, the CC50 is the concentration giving 50% cytotoxicity.

In the case of `N=C(N)c1ccc(-c2[nH]c3cc(C(=N)N)ccc3c2Br)cc1`, the Kd with Calf thymus DNA [1] is 19 µM. Moreover, the Drug uptake entry in data set [2] and in data set [6] was “Active” each time. The result with MCF7 [3] and in the data set with MCF7 [7] was Active. Besides, the figures for the CC50 with MCF7 [4] and in the data set on MCF7 [5] were > 64 µM and 7.6 µM, respectively.

With `COC(=O)/N=C(/N)c1ccc2c(Br)c(-c3ccc(C(=N)N)cc3)[nH]c2c1`, in [8], the Drug uptake result was “Active”. Also, in the data set with Calf thymus DNA [9], the fold change (FC) stood at 4.

Consider `CC1=CC(C)=[N+]2C1=C(COC(=O)/N=C(\N)c1ccc(-c3[nH]c4cc(C(=N)N)ccc4c3Br)cc1)c1c(C)cc(C)n1[B-]2(C)C`, for which, in the data set on Calf thymus DNA [1], the Kd is 10 µM. Besides, the Drug metabolism entry with MCF7 [10] is on record as “Metabolite_Detected”; in [19], “Metabolite detected”; in data set [20] it was “Metabolite not detected”; in data set [22], “Metabolite not detected”. Also, the Stability entry in data set [11], in data set [12], in data set [13] and in data set [14] was “Stable” in each case. Besides, the outcome (in [15]; in the data set with MCF7 [16]) was Active. Further, the CC50 is > 16 µM in the data set on MCF7 [4], 5.8 µM in the data set with MCF7 [17] and 0.6 µM in the data set with MCF7 [18]. In the data set on Calf thymus DNA [9], the fold change (FC) was determined as 4. The TIME in data set [21] was determined as 0.533 h.
